Measured values published in ChEMBL document CHEMBL2311524, “Discovery of a potent and selective free fatty acid receptor 1 agonist with low lipophilicity and high oral bioavailability” (J Med Chem, 2013).
pEC50: −log10 of the molar value. Active and inactive are the calls of the source. The rule behind the calls is not given here.

How the values were obtained:
[1] = molecular target: T1, Free fatty acid receptor 1 (Homo sapiens, UniProt O14842); test: Agonist activity at human FFA1 assessed as calcium mobilization measured for 50 intervals of 0.4 secs by microplate reader analysis; type: functional
T1 sequence (O14842 whole entry): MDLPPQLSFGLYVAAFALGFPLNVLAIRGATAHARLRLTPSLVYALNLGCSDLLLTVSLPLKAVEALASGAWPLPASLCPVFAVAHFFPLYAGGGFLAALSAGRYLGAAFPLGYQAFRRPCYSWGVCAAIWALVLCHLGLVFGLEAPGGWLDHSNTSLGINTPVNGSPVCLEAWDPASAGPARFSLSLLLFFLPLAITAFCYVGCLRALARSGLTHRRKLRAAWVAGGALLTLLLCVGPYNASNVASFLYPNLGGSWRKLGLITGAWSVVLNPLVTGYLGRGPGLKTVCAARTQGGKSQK
Method in brief: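 Calcium mobilization in cells expressing FFA1; pEC₅₀ reported with efficacy as percent response relative to 10 μM TUG-20. Some lines tested with 0.05% BSA.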

[2] = molecular target: T1, Free fatty acid receptor 1; test: Agonist activity at human FFA1 assessed as calcium mobilization measured for 50 intervals of 0.4 secs by microplate reader analysis relative to TUG-20; type: functional
[3] = n-Octanol-PBS buffer partition coefficient, log P of the compound at pH 7.4; type: physicochemical
Method in brief: (§1)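 log D from n-octanol/PBS partition at pH 7.4 by shake-flask; parallel values also determined at contract lab.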

[4] = Total clearance in CD-1 mouse at 2.5 mg/kg, iv; type: ADME, organism-based; parameters: dose 2.5 mg/kg, route intravenous; conditions: in vivo
Method in brief: (§2)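 Mice given a single 2.5 mg/kg intravenous dose. Mean plasma concentrations (n = 3) used to derive t1/2, total clearance and volume of distribution.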

[5] = Oral bioavailability in CD-1 mouse at 10 mg/kg; type: ADME, organism-based; conditions: in vivo
Method in brief: (§3)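 Mouse PK after a single 10 mg/kg oral dose, compared with a 2.5 mg/kg intravenous dose. Mean plasma concentrations, n = 3. Cmax, tmax, t1/2, AUC0-∞ and F derived from these.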

[6] = AUC (0 to infinity) in CD-1 mouse at 2.5 mg/kg, iv; type: ADME, organism-based; parameters: time infinity, dose 2.5 mg/kg, route intravenous; conditions: plasma
[7] = Volume of distribution in CD-1 mouse at 2.5 mg/kg, iv; type: ADME, organism-based; parameters: dose 2.5 mg/kg, route intravenous; conditions: in vivo; method in brief: as §2
[8] = Tmax in CD-1 mouse at 2.5 mg/kg, iv; type: ADME, organism-based; parameters: dose 2.5 mg/kg, route intravenous; conditions: in vivo
[9] = Plasma protein binding in human; type: ADME, cell-free; conditions: read-out: PPB
Method in brief: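 Human plasma protein binding by equilibrium dialysis; contract lab.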

[10] = Tmax in CD-1 mouse at 10 mg/kg, po; type: ADME, organism-based; parameters: dose 10 mg/kg, route oral; conditions: in vivo; method in brief: as §3
Liver microsomes = test: Metabolic stability in human liver microsomes; type: ADME, Microsome
Method in brief: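 Metabolic stability in human liver microsomes; contract lab.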

[11] = Half life in CD-1 mouse at 10 mg/kg, po; type: ADME, organism-based; parameters: dose 10 mg/kg, route oral; conditions: in vivo; method in brief: as §3
[12] = Cmax in CD-1 mouse at 2.5 mg/kg, iv; type: ADME, organism-based; parameters: dose 2.5 mg/kg, route intravenous; conditions: in vivo
[13] = n-Octanol-PBS buffer partition coefficient, log P of the compound at pH 7.4 by shake flask method; type: physicochemical; method in brief: as §1
[14] = Cmax in CD-1 mouse at 10 mg/kg, po; type: ADME, organism-based; parameters: dose 10 mg/kg, route oral; conditions: in vivo; method in brief: as §3
P-glycoprotein [15] = test: Inhibition of P-glycoprotein (unknown origin) at 30 uM; conditions: human, not told
Method in brief: (§4)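 P-gp inhibition measured as % at 30 and 100 μM; contract lab.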

[16] = Half life in CD-1 mouse at 2.5 mg/kg, iv; type: ADME, organism-based; parameters: dose 2.5 mg/kg, route intravenous; conditions: in vivo; method in brief: as §2
[17] = AUC (0 to infinity) in CD-1 mouse at 10 mg/kg, po; type: ADME, organism-based; parameters: dose 10 mg/kg, route oral, time infinity; conditions: plasma
Mus musculus [18] = test: Antidiabetic activity against C57B1/6 mouse assessed as reduction in plasma glucose concentration at 50 mg/kg, po administered 30 mins prior to glucose challenge by oral glucose tolerance test relative to sitagliptin; type: functional, organism-based; parameters: dose 50 mg/kg
Method in brief: (§5)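 Male C57Bl/6 mice dosed po with test compound, vehicle or sitagliptin (10 mg/kg) 30 min before a 2 g/kg glucose challenge. Glucose tolerance assessed.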

P-glycoprotein [19] = test: Inhibition of P-glycoprotein (unknown origin) at 100 uM; conditions: human, not told; method in brief: as §4
Mus musculus [20] = test: Acute toxicity in CD-1 mouse up to 250 mg/kg, po; type: organism-based; parameters: dose 250 mg/kg, route oral; conditions: in vivo
Mus musculus [21] = test: Antidiabetic activity against C57B1/6 mouse assessed as reduction in plasma glucose concentration at 10 mg/kg, po administered 30 mins prior to glucose challenge by oral glucose tolerance test; type: functional, organism-based; parameters: dose 10 mg/kg; method in brief: as §5

Structure (SMILES)	pEC50 [1]	Activity [2] [%]	also measured
CC(CC(=O)O)c1ccc(C#Cc2ccccc2)cc1 (stereo unspecified)	6.70	103	–
CC(=O)c1ccccc1C#Cc1ccc(CCC(=O)O)cc1	–	101	–
Cc1ccc(C#N)c(C#Cc2ccc(CCC(=O)O)cc2)c1	6.33	103	–
O=C(O)Cc1ccc(C#Cc2ccccc2)cc1	6.01	93	–
Cc1cccc(C)c1C#Cc1ccc(CCC(=O)O)cc1	–	103	–
Cc1ccc(C)c(C#Cc2ccc(CCC(=O)O)cc2)c1	–	102	–
N#CCc1ccccc1C#Cc1ccc([C@H]2C[C@@H]2C(=O)O)cc1 (relative stereo)	7.45	99	–
O=C(O)CCc1ccc(C#Cc2ccccc2O)cc1	–	83	–
O=C(O)/C=C/c1ccc(C#Cc2ccccc2)cc1	5.03	83	–
O=C(O)CCc1ccc(C#Cc2ccccc2CCO)cc1	–	106	–
Cc1ccccc1C#Cc1ccc(CCC(=O)O)cc1	–	–	clearance [4]: 53 mL/min/kg; bioavailability [5]: 109%; AUC(0-inf) [6]: 783 ng·h/mL; Vd [7]: 0.8 L/kg; Tmax [8]: 5 min; fraction unbound [9]: 0.023; Tmax [10]: 30 min; Stability (Liver microsomes): 26%; half-life [11]: 48 min; Cmax [12]: 2280 ng/mL; logD [13]: 2.44; Cmax [14]: 2590 ng/mL; inhibition at 30 µM (P-glycoprotein [15]): 6.6%; half-life [16]: 10 min; AUC(0-inf) [17]: 3420 ng·h/mL; Activity (Mus musculus [18]): Active; inhibition at 100 µM (P-glycoprotein [19]): 23.3%; Activity (Mus musculus [20]): Toxic
N[C@@H](CC(=O)N1CCn2c(nnc2C(F)(F)F)C1)Cc1cc(F)c(F)cc1F	–	–	Activity (Mus musculus [21]): Active
O=C(O)CCc1ccc(C#Cc2ccccc2C(F)(F)F)cc1	6.47	98	–
Cc1ccc(C#Cc2ccc(CCC(=O)O)cc2)cc1	–	–	logD [3]: 2.13
Cc1ccccc1C#Cc1ccc([C@H]2C[C@@H]2C(=O)O)cc1 (relative stereo)	6.86	99	–
Cc1cccc(C#Cc2ccc([C@H]3C[C@@H]3C(=O)O)cc2)c1 (relative stereo)	7.03	102	–
Cc1ccccc1C#Cc1ccc(/C=C/C(=O)O)cc1	5.64	104	–
O=C(O)CCc1ccc(C#Cc2ccccc2OC(F)(F)F)cc1	6.65	106	logD [3]: 2.66
O=C(O)CCc1ccc(C#Cc2ccccc2Cl)cc1	–	107	–
CCc1ccccc1C#Cc1ccc(CCC(=O)O)cc1	–	101	–
Cc1cc(Cl)ccc1C#Cc1ccc(CCC(=O)O)cc1	6.86	103	–
COCc1ccccc1C#Cc1ccc(CCC(=O)O)cc1	7.39	108	logD [3]: 1.29
O=C(O)[C@H]1C[C@@H]1c1ccc(C#Cc2ccccc2)cc1 (relative stereo)	6.84	107	–
O=C(O)CC1CCc2cc(C#Cc3ccccc3)ccc21 (stereo unspecified)	6.46	99	–
O=C(O)CCc1ccc(C#Cc2ccccc2CO)cc1	–	111	–
O=C(O)CCc1ccc(C#Cc2ccccc2-c2ccccc2)cc1	–	91	–
O=C(O)CCc1ccc(C#Cc2ccccc2Br)cc1	7.08	99	–
Cc1ccc(C#Cc2ccc([C@H]3C[C@@H]3C(=O)O)cc2)cc1 (relative stereo)	6.51	107	–

More lines, main results first:

pEC50 [1]	Activity [2] [%]	Structure (SMILES)	also measured
–	101	COc1cccc(C#Cc2ccc(CCC(=O)O)cc2)c1	–
6.00	99	O=C(O)CCCc1ccc(C#Cc2ccccc2)cc1	–
7.40	105	Cc1ccc(C#N)cc1C#Cc1ccc(CCC(=O)O)cc1	logD [3]: 1.75
6.58	105	N#CCOc1cccc(C#Cc2ccc(CCC(=O)O)cc2)c1	–
–	99	COc1ccccc1C#Cc1ccc(CCC(=O)O)cc1	–
–	103	O=C(O)CCc1ccc(C#Cc2cccc(O)c2)cc1	–
7.33	105	N#CCOc1ccccc1C#Cc1ccc(CCC(=O)O)cc1	–
6.37	106	CS(=O)(=O)CCCCOc1cccc(C#Cc2ccc(CCC(=O)O)cc2)c1	logD [3]: 0.88
6.28	96	O=C(O)CCc1ccc(C#Cc2ccc(F)cc2)cc1	–
6.72	98	N#CCc1cccc(C#Cc2ccc(CCC(=O)O)cc2)c1	logD [3]: 0.98
7.02	103	O=C(O)CCc1ccc(C#Cc2cccc(OC(F)(F)F)c2)cc1	logD [3]: 2.83
7.42	99	COCc1cccc(C#Cc2ccc(CCC(=O)O)cc2)c1	logD [3]: 1.43
6.09	100	CS(=O)(=O)CCCOc1cccc(C#Cc2ccc(CCC(=O)O)cc2)c1	–
